Results as given in ChEMBL document CHEMBL1131226, “Structure-activity relationship of 2-[[(2-pyridyl)methyl]thio]-1H- benzimidazoles as anti Helicobacter pylori agents in vitro and evaluation of their in vivo efficacy” (J Med Chem, 1998).
≈ marks a conversion by molar mass, not a printed value.

Key:
[1] = tested on: Helicobacter pylori; test: Antibacterial activity against Helicobacter pylori strain.; format: functional
Outline: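 H. pylori ATCC 43504 in Brucella broth (pH 7.0) with 10% FCS, starting at ~10⁶ CFU/mL. Compounds were tested as twofold serial dilutions, 0.5–256 μg/mL, made in DMSO. Cultures were incubated 72 h at 37 °C under 85% N₂/10% CO₂/5% O₂ and read by OD at 560 nm. MIC is the lowest concentration completely inhibiting growth.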

[2] = chromatographic retention
[3] = tested on: Helicobacter felis; test: Antibacterial activity against Helicobacter felis strain in vitro.

Log Ko [2]	Structure (SMILES)	MBC [1] [µg/mL]	MBC [3] [µg/mL]
–	c1ccc(CSc2nc3ccccc3[nH]2)nc1	128 (≈ 530 µM)	–
0.26	C=CCOc1ccnc(CSc2nc3ccccc3[nH]2)c1C	1 (≈ 3.21 µM)	–
0.75	Cc1c(OCC(C)C)ccnc1CSc1nc2ccccc2[nH]1	1 (≈ 3.05 µM)	–
-0.08	Clc1ccnc(CSc2nc3ccccc3[nH]2)c1	64 (≈ 232 µM)	–
0.44	COc1ccnc(CSc2nc3cc(F)ccc3[nH]2)c1OC	4 (≈ 12.5 µM)	–
0.86	COc1c(C)cnc(CSc2nc3cc(C(C)(C)C)ccc3[nH]2)c1C	8 (≈ 22.5 µM)	–
-0.66	COc1ccnc(CSc2nc3cc(CO)ccc3[nH]2)c1C	128 (≈ 406 µM)	–
0.05	COc1c(C)cnc(CSc2nc3ccccc3[nH]2)c1C	8 (≈ 26.7 µM)	–
0.23	Cc1cnc(CSc2nc3cc(C)ccc3[nH]2)c(C)c1	32 (≈ 113 µM)	–
-0.11	CC(=O)c1ccc2[nH]c(SCc3ncc(C)cc3C)nc2c1	128 (≈ 411 µM)	–
-0.01	C#CCOc1ccnc(CSc2nc3ccccc3[nH]2)c1C	2 (≈ 6.46 µM)	–
-0.17	COCCOc1ccnc(CSc2nc3ccccc3[nH]2)c1C	2 (≈ 6.07 µM)	–
0.19	CCOc1ccnc(CSc2nc3ccccc3[nH]2)c1C	2 (≈ 6.68 µM)	–
-0.21	Cc1ccnc(CSc2nc3ccccc3[nH]2)c1	128 (≈ 501 µM)	–
0.45	Cc1cnc(CSc2nc3cc(Cl)ccc3[nH]2)c(C)c1	8 (≈ 26.3 µM)	–
-0.16	COc1ccc2[nH]c(SCc3cc(SC)ccn3)nc2c1	256 (≈ 806 µM)	–
-0.08	COc1ccnc(CSc2nc3ccccc3[nH]2)c1C	32 (≈ 112 µM)	–
0.67	Cc1c(OCc2ccccc2)ccnc1CSc1nc2ccccc2[nH]1	8 (≈ 22.1 µM)	–
-0.3	COc1ccnc(CSc2nc3ccccc3[nH]2)c1	64 (≈ 236 µM)	–
0.07	COCCCOc1ccnc(CSc2nc3ccccc3[nH]2)c1C	2 (≈ 5.82 µM)	–
0.18	CC(=O)c1ccc2[nH]c(SCc3cc(C(C)(C)C)ccn3)nc2c1	64 (≈ 189 µM)	–
0.13	c1ccc2[nH]c(SCc3cc(OCC4CC4)ccn3)nc2c1	32 (≈ 103 µM)	–
0.46	Cc1c(OCC2CC2)ccnc1CSc1nc2ccccc2[nH]1	1 (≈ 3.07 µM)	0.5 (≈ 1.54 µM)
–	CC1(C)S[C@@H]2[C@H](NC(=O)[C@H](N)c3ccc(O)cc3)C(=O)N2[C@H]1C(=O)O [AMOXICILLIN]	0.05 (≈ 0.137 µM)	0.05 (≈ 0.137 µM)
0.28	Cc1c(OCC(F)(F)F)ccnc1CSc1nc2ccccc2[nH]1 [LANSOPRAZOLE SULFIDE]	4 (≈ 11.3 µM)	–
0	COc1ccc2[nH]c(SCc3ncc(C)c(OC)c3C)nc2c1 [UFIPRAZOLE]	32 (≈ 97.1 µM)	–
